# The M2OR odorant receptor database
# Test system: T1, OR2T6 C23G
# T1 sequence (whole entry): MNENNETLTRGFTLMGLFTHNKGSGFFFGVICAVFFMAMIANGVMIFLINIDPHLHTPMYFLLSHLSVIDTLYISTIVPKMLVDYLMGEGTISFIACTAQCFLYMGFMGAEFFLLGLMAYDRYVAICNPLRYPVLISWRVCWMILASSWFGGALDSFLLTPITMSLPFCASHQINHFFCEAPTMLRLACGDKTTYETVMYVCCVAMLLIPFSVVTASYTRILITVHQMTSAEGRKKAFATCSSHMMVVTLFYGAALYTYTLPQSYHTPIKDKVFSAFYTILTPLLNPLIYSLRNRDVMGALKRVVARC
# Conditions: stereoisomer not certain
# In short: (§1)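 Transient luciferase assays in mammalian cell lines were common, though methods varied by source. The values come from published papers and their supplementary material, with extra details from the original authors when needed. Responsive refers to a measured signal the original authors judged statistically different from baseline, and non-responsive (inactive) to the remainder.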
# 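Further: active if original authors judged signal statistically different from baseline.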
row,Structure (SMILES),odorant receptor agonist call
1,CCC1OC(C)=C(O)C1=O (stereo not drawn),inactive
2,CCCC(S)CCOC(C)=O (stereo not drawn),inactive
3,CCC1OC(=O)C(O)=C1C (stereo not drawn),inactive
4,CC1=C(O)C(=O)OC1C (stereo not drawn),inactive
5,CCCCCCC=CCCC=O,inactive
6,Cc1cnc(C)c(C)n1,inactive
7,CC1=C(O)C(=O)C(C)O1 (stereo not drawn),inactive
8,CC1=NC(C)C(C)S1 (stereo not drawn),inactive

# Target: T2, OR2T7 (Homo sapiens) (UniProt P0C7T2)
# T2 sequence (whole entry): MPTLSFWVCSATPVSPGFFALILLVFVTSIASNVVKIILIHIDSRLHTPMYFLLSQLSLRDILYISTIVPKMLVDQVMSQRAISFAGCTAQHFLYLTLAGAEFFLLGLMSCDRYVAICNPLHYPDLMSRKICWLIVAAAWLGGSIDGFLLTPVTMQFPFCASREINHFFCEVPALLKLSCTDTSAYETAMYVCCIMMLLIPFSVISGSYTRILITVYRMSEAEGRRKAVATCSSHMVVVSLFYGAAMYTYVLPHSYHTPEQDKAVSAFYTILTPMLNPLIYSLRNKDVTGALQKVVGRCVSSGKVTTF
# Conditions: stereoisomer not certain
# In short: as §1
row,Structure (SMILES),odorant receptor agonist call
1,CCCCC(S)C(C)CO (stereo not drawn),inactive
2,CCCCCC(S)C(C)CO (stereo not drawn),inactive
3,CCCCCCC=CCCC=O,inactive
4,CC(CO)CS (stereo not drawn),inactive
5,CC(=O)c1c(C)c([N+](=O)[O-])c(C(C)(C)C)c([N+](=O)[O-])c1C,inactive
6,CCCCCC(=O)C(C)C(C)=O (stereo not drawn),inactive
7,CC1CCCCCCCCCCCCC(=O)C1 (stereo not drawn),inactive
8,CCC(S)C(C)CO (stereo not drawn),inactive

# Test system: T3, OR2T7
# T3 sequence (whole entry): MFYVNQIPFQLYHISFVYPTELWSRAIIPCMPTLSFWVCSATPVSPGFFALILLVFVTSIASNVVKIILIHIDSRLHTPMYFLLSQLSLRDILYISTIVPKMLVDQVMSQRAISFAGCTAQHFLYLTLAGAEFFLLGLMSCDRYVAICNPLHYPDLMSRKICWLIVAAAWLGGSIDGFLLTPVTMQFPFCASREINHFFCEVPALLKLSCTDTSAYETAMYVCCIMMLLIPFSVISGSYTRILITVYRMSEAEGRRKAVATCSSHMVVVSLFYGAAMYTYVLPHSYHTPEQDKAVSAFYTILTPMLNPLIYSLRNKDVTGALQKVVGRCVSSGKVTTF
# Conditions: stereoisomer not certain
# In short: as §1
row,Structure (SMILES),odorant receptor agonist call
1,CCC1OC(C)=C(O)C1=O (stereo not drawn),inactive
2,CCCC(S)CCOC(C)=O (stereo not drawn),inactive
3,CCC1OC(=O)C(O)=C1C (stereo not drawn),inactive
4,CC1=C(O)C(=O)OC1C (stereo not drawn),inactive
5,Cc1cnc(C)c(C)n1,inactive
6,CC1=C(O)C(=O)C(C)O1 (stereo not drawn),inactive
7,CC1=NC(C)C(C)S1 (stereo not drawn),inactive

# Target: T4, OR2T8 (Homo sapiens) (UniProt A6NH00)
# T4 sequence (whole entry): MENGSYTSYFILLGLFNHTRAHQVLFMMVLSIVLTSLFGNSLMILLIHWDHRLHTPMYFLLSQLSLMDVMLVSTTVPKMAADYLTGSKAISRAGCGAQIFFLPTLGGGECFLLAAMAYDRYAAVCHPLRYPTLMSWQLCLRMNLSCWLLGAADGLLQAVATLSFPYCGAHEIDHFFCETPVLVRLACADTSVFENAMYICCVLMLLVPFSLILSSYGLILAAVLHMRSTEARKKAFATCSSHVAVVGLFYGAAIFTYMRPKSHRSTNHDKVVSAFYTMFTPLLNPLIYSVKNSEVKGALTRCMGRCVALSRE
# Conditions: stereoisomer not certain
# In short: as §1
row,Structure (SMILES),odorant receptor agonist call
1,CCC1OC(C)=C(O)C1=O (stereo not drawn),inactive
2,CCCCC(S)C(C)CO (stereo not drawn),inactive
3,CCCC(S)CCOC(C)=O (stereo not drawn),inactive
4,CCC1OC(=O)C(O)=C1C (stereo not drawn),inactive
5,CC1=C(O)C(=O)OC1C (stereo not drawn),inactive
6,CCCCCC(S)C(C)CO (stereo not drawn),inactive
7,CCCCCCC=CCCC=O,inactive
8,CC(CO)CS (stereo not drawn),inactive
9,Cc1cnc(C)c(C)n1,inactive
10,CC1=C(O)C(=O)C(C)O1 (stereo not drawn),inactive
11,CC(=O)c1c(C)c([N+](=O)[O-])c(C(C)(C)C)c([N+](=O)[O-])c1C,inactive
12,CC1=NC(C)C(C)S1 (stereo not drawn),inactive
13,CCCCCC(=O)C(C)C(C)=O (stereo not drawn),inactive
14,CC1CCCCCCCCCCCCC(=O)C1 (stereo not drawn),inactive
15,CCC(S)C(C)CO (stereo not drawn),inactive

# Target: T5, OR2V1 (Homo sapiens) (UniProt Q8NHB1)
# T5 sequence (whole entry): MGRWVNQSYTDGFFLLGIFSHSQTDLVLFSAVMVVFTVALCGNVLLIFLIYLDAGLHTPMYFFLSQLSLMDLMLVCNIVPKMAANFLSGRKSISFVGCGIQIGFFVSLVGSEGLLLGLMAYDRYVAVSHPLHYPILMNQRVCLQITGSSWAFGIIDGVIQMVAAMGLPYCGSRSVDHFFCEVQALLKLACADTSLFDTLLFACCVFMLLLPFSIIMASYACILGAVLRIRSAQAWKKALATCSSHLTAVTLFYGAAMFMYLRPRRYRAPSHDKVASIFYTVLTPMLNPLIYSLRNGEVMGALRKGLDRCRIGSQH
# Conditions: stereoisomer not certain
# In short: as §1
row,Structure (SMILES),odorant receptor agonist call
1,CCC1OC(C)=C(O)C1=O (stereo not drawn),inactive
2,CCCCC(S)C(C)CO (stereo not drawn),inactive
3,CCCC(S)CCOC(C)=O (stereo not drawn),inactive
4,CCC1OC(=O)C(O)=C1C (stereo not drawn),inactive
5,CC1=C(O)C(=O)OC1C (stereo not drawn),inactive
6,CCCCCC(S)C(C)CO (stereo not drawn),inactive
7,CCCCCCC=CCCC=O,inactive
8,CC(CO)CS (stereo not drawn),inactive
9,Cc1cnc(C)c(C)n1,inactive
10,CC1=C(O)C(=O)C(C)O1 (stereo not drawn),inactive
11,CC(=O)c1c(C)c([N+](=O)[O-])c(C(C)(C)C)c([N+](=O)[O-])c1C,inactive
12,CC1=NC(C)C(C)S1 (stereo not drawn),inactive
13,CCCCCC(=O)C(C)C(C)=O (stereo not drawn),inactive
14,CC1CCCCCCCCCCCCC(=O)C1 (stereo not drawn),inactive
15,CCC(S)C(C)CO (stereo not drawn),inactive
